This note sets out measurements from BindingDB's records for doi:10.1021/jm970240y (Sanofi Recherche, 1997).

Where only a bound is given, the exact number is not on record here.

Chain of Integrin alpha-IIb/beta-3 (P05106 27-788 limits assumed): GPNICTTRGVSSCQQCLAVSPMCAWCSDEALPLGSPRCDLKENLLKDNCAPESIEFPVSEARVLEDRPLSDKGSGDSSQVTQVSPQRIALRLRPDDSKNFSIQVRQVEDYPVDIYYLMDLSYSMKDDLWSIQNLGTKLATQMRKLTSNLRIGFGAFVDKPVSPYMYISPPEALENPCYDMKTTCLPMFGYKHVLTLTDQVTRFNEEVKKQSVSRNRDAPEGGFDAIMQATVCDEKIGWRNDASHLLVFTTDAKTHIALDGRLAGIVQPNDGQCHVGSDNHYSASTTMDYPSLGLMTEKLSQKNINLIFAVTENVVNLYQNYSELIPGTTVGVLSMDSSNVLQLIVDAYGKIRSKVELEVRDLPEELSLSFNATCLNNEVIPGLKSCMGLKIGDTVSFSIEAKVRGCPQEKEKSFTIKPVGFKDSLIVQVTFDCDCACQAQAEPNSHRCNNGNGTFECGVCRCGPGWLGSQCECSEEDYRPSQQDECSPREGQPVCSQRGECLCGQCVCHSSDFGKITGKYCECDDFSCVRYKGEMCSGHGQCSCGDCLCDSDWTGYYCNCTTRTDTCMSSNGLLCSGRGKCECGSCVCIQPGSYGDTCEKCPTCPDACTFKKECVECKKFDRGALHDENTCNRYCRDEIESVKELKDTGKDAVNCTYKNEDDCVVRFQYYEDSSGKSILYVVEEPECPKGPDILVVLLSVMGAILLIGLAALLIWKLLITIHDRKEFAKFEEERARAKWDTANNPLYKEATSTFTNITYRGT
Chain of Integrin alpha-IIb/beta-3 (P08514 32-887 limits assumed): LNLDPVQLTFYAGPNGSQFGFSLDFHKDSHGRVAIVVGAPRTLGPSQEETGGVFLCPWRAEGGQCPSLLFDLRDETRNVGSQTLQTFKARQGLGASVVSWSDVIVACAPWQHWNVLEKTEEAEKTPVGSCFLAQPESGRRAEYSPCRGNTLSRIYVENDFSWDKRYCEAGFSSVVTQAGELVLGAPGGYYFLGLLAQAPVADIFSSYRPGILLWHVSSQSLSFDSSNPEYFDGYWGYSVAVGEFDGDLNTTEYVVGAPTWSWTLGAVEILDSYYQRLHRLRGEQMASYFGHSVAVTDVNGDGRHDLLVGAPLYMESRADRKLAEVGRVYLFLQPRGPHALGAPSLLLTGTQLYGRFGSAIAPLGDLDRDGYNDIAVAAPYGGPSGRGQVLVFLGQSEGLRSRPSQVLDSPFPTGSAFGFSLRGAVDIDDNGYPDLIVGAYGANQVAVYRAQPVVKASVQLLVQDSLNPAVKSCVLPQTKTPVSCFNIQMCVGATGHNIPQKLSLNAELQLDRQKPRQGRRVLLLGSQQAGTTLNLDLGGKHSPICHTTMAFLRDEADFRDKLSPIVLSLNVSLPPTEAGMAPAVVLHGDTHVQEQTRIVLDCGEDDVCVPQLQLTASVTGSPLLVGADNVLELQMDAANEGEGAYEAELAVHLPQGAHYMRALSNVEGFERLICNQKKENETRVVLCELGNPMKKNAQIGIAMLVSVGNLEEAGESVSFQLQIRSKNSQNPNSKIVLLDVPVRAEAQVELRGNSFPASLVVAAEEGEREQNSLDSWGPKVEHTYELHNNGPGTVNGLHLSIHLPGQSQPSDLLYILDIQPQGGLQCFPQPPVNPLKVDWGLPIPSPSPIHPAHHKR
Chain of Integrin alpha-IIb/beta-3 (P08514 891-1039 limits assumed): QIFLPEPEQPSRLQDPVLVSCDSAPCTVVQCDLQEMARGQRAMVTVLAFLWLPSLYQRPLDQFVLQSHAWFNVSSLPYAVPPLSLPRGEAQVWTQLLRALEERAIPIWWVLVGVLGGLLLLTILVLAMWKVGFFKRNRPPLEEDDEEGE

This assay concerns the target Integrin alpha-IIb/beta-3 (Homo sapiens, UniProt P08514+P05106). Briefly: In vitro inhibition of ADP-induced (2.5 uM) human platelet aggregation. The essentials:
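Human PRP from citrated blood (0.38% final) of unmedicated donors, spun 1000g 10 min; compound added in DMSO (0.01% final) 1 min before 2.5 μM ADP. Aggregation by Born method, measured as maximum curve height; percent inhibition calculated against vehicle-alone aggregation.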
Turning to `CC(C)(C(=O)O)N1CCC(Nc2nc(-c3ccc(C(=N)N)cc3)cs2)CC1` [2-{4-[4-(4-Carbamimidoyl-phenyl)-thiazol-2-ylamino]-piperidin-1-yl}-2-methyl-propionic acid], the IC50 was above 10000 nM.

Consider `N=C(N)c1ccc(-c2csc(N(CC(=O)O)C3CCN(CC(=O)O)CC3)n2)cc1` [[[4-(4-Carbamimidoyl-phenyl)-thiazol-2-yl]-(1-carboxymethyl-piperidin-4-yl)-amino]-acetic acid], for which half-maximal inhibition (IC50) was put at 170 nM.

`N=C(N)c1ccc(-c2csc(NC3CCN(CC(=O)O)CC3)n2)cc1` [{4-[4-(4-Carbamimidoyl-phenyl)-thiazol-2-ylamino]-piperidin-1-yl}-acetic acid] gave a half-inhibitory concentration (IC50) of 42 nM.

Compound `N=C(N)c1ccc(-c2csc(N(Cc3ccccc3)C3CCN(CC(=O)O)CC3)n2)cc1` [(4-{Benzyl-[4-(4-carbamimidoyl-phenyl)-thiazol-2-yl]-amino}-piperidin-1-yl)-acetic acid] returned a concentration for half-maximal inhibition (IC50) of 230 nM.

With `N=C(N)c1ccc(-c2csc(NC3CCN(C(C(=O)O)c4ccccc4Cl)CC3)n2)cc1` (configuration not stated) [4-[4-(4-carbamimidoyl-phenyl)-thiazol-2-ylamino]-piperidin-1-yl}-(2-chloro-phenyl)-acetic acid], the IC50 amounted to 6000 nM.

In the case of `CN(c1nc(-c2ccc(C(=N)N)cc2)cs1)C1CCN(CC(=O)O)CC1` [(4-{[4-(4-carbamimidoyl-phenyl)-thiazol-2-yl]-methyl-amino}-piperidin-1-yl)-acetic acid], 160 nM corresponded to half-maximal inhibition (IC50).

In the case of `N=C(N)c1ccc(-c2csc(NC3CCN(C(C(=O)O)c4ccccc4)CC3)n2)cc1` (configuration not stated) [{4-[4-(4-Carbamimidoyl-phenyl)-thiazol-2-ylamino]-piperidin-1-yl}-phenyl-acetic acid], the IC50 amounted to 65 nM.

In the case of `CC(C(=O)O)N1CCC(Nc2nc(-c3ccc(C(=N)N)cc3)cs2)CC1` (configuration not stated) [2-{4-[4-(4-carbamimidoyl-phenyl)-thiazol-2-ylamino]-piperidin-1-yl}-propionic acid], it took 250 nM to reach half-maximal inhibition (IC50).

In turn, `N=C(N)c1ccc(-c2csc(N(CCCC(=O)O)C3CCN(CC(=O)O)CC3)n2)cc1` [4-[[4-(4-Carbamimidoyl-phenyl)-thiazol-2-yl]-(1-carboxymethyl-piperidin-4-yl)-amino]-butyric acid] came in with an IC50 of 96 nM.

`N=C(N)c1ccc(-c2csc(N(CCC(=O)O)C3CCN(CC(=O)O)CC3)n2)cc1` [3-[[4-(4-Carbamimidoyl-phenyl)-thiazol-2-yl]-(1-carboxymethyl-piperidin-4-yl)-amino]-propionic acid] registered an IC50 of 46 nM.

`COC(=O)CC(C(=O)O)N1CCC(Nc2nc(-c3ccc(C(=N)N)cc3)cs2)CC1` (configuration not stated) [2-{4-[4-(4-Carbamimidoyl-phenyl)-thiazol-2-ylamino]-piperidin-1-yl}-succinic acid 4-methyl ester]: 85 nM corresponded to half-maximal inhibition (IC50).

In the case of `N=C(N)c1ccc(-c2csc(NC3CCN(CCC(=O)O)CC3)n2)cc1` [3-{4-[4-(4-carbamimidoyl-phenyl)-thiazol-2-ylamino]-piperidin-1-yl}-propionic acid], it took 1800 nM to reach half-maximal inhibition (IC50).

A word on the IC50: it is the point on the concentration scale where inhibition reaches its midpoint. A high value points to weaker potency.
